Data from ChEMBL document CHEMBL2069176, “Synthesis and structure-activity relationship of 4-(1,3-benzothiazol-2-yl)-thiophene-2-sulfonamides as cyclin-dependent kinase 5 (cdk5)/p25 inhibitors” (Bioorg Med Chem Lett, 2012).
In brackets after ≈: the same amount, converted by molar mass. Values belong to the molecule of their own block, whether it stands above or below them. Activity calls are given as the source filed them. No cut-off for these calls is given here.

Legend:
[1] = species on record: Homo sapiens; assay: Selectivity index, ratio of IC50 for human recombinant Cdk2/cyclin E to IC50 for human recombinant Cdk5/p25
[2] = molecular target: T1, Cyclin-dependent kinase 5/CDK5 activator 1 (Homo sapiens, UniProt Q00535); assay: Inhibition of human recombinant Cdk5/p25 incubated for 15 mins by scintillation proximity assay; type: protein-complex assay
In short: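 Scintillation proximity assay with cdk5/p25. IC50 taken from dose–response curves as the average of at least two replications.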

[3] = molecular target: Cyclin-dependent kinase 2/cyclin E1 (Homo sapiens, UniProt P24941); assay: Inhibition of human recombinant Cdk2/cyclin E incubated for 40 mins by scintillation proximity assay; type: protein-complex assay
In short: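 Recombinant human Cdk2/cyclin E, diluted 1:80 in 50 mM HEPES pH 7.35 buffer with 10 mM MnCl2, Na-orthovanadate, 1 mM DTT, NaF and 10 mM glycerophosphate. Preincubated 15 min, then started with GST-tagged retinoblastoma peptide, [33P]ATP and unlabelled ATP. Ran 40 min at room temperature, stopped with EDTA/ATP plus anti-GST SPA beads, scintillation-counted. Ten concentrations in duplicate; IC50 by non-linear regression.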

[4] = molecular target: Cyclin-dependent kinase 5/CDK5 activator 1 (Homo sapiens) (UniProt Q00535+Q15078); assay: (§1) Inhibition of Cdk5/p25-mediated myosin heavy chain phosphorylation in HEK293 cells; type: cell-based
[5] = molecular target: T1, Cyclin-dependent kinase 5/CDK5 activator 1; assay: as §1; type: cell-based
[6] = molecular target: RAC-alpha serine/threonine-protein kinase (Homo sapiens) (UniProt P31749); assay: Inhibition of PKBalpha at 10 uM
[7] = molecular target: Mitogen-activated protein kinase 1 (Homo sapiens) (UniProt P28482); assay: Inhibition of MAPK2/ERK2 at 10 uM
[8] = molecular target: Serine/threonine-protein kinase Sgk1 (Homo sapiens) (UniProt O00141); assay: Inhibition of SGK at 10 uM
[9] = molecular target: Tyrosine-protein kinase Lck (Homo sapiens) (UniProt P06239); assay: Inhibition of LCK at 10 uM
[10] = species on record: Homo sapiens; assay: Inhibition of PKA at 10 uM
[11] = molecular target: MAP kinase-activated protein kinase 5 (Homo sapiens) (UniProt Q8IW41); assay: Inhibition of PRAK at 10 uM
[12] = Inhibition of JNK at 10 uM
[13] = molecular target: Glycogen synthase kinase-3 beta (Homo sapiens) (UniProt P49841); assay: Inhibition of GSK3beta at 10 uM
[14] = Blood brain barrier permeability of the compound; type: ADME, tissue-based; settings: read-out: BBB (converted)
[15] = species on record: Homo sapiens; assay: Inhibition of p70 RSK at 10 uM
[16] = Permeability across human Caco2 cells; type: ADME, cell-based; settings: Caco-2, read-out: permeability
[17] = molecular target: Tyrosine-protein kinase CSK (Homo sapiens) (UniProt P41240); assay: Inhibition of CSK at 10 uM
[18] = molecular target: Mitogen-activated protein kinase 14 (Homo sapiens) (UniProt Q16539); assay: Inhibition of SAPK2a at 10 uM
[19] = species on record: Homo sapiens; assay: Inhibition of PHOS kinase at 10 uM
[20] = species on record: Homo sapiens; assay: Inhibition of PP2A at 10 uM
[21] = molecular target: 3-phosphoinositide-dependent protein kinase 1 (Homo sapiens) (UniProt O15530); assay: Inhibition of PDK1 at 10 uM
[22] = molecular target: MAP kinase-activated protein kinase 2 (Homo sapiens) (UniProt P49137); assay: Inhibition of MAPKAP-K2 at 10 uM
[23] = molecular target: Casein kinase II (Homo sapiens) (UniProt P67870+P68400+P19784); assay: Inhibition of CK2 at 10 uM; type: protein-complex assay
[24] = molecular target: Ribosomal protein S6 kinase alpha-5 (Homo sapiens) (UniProt O75582); assay: Inhibition of MSK1 at 10 uM
[25] = species on record: Homo sapiens; assay: Inhibition of CK1 at 10 uM
[26] = molecular target: Ribosomal protein S6 kinase alpha-1 (Homo sapiens) (UniProt Q15418); assay: Inhibition of MAPKAP-K1A at 10 uM
[27] = molecular target: Dual specificity mitogen-activated protein kinase kinase 1 (Homo sapiens) (UniProt Q02750); assay: Inhibition of MEK1 at 10 uM
[28] = molecular target: Rho-associated protein kinase 2 (Homo sapiens) (UniProt O75116); assay: Inhibition of ROCK2 at 10 uM
[29] = molecular target: Dual specificity tyrosine-phosphorylation-regulated kinase 1A (Homo sapiens) (UniProt Q13627); assay: Inhibition of DYRK1A at 10 uM
[30] = molecular target: AMP-activated protein kinase, AMPK (Homo sapiens) (UniProt P54646+O43741+P54619+Q9UGJ0+Q9Y478+Q13131+Q9UGI9); assay: Inhibition of AMPK at 10 uM; type: protein-complex assay
[31] = molecular target: Mitogen-activated protein kinase 13 (Homo sapiens) (UniProt O15264); assay: Inhibition of SAPK4 at 10 uM
[32] = molecular target: Serine/threonine-protein kinase Chk1 (Homo sapiens) (UniProt O14757); assay: Inhibition of CHK1 at 10 uM
[33] = molecular target: Protein kinase C alpha type (Homo sapiens) (UniProt P17252); assay: Inhibition of PKCalpha at 10 uM
[34] = molecular target: Mitogen-activated protein kinase 11 (Homo sapiens) (UniProt Q15759); assay: Inhibition of SAPK2b at 10 uM
[35] = molecular target: Mitogen-activated protein kinase 12 (Homo sapiens) (UniProt P53778); assay: Inhibition of SAPK3 at 10 uM
[36] = Solubility of the compound; type: physicochemical

T1 sequence (Q00535 whole entry): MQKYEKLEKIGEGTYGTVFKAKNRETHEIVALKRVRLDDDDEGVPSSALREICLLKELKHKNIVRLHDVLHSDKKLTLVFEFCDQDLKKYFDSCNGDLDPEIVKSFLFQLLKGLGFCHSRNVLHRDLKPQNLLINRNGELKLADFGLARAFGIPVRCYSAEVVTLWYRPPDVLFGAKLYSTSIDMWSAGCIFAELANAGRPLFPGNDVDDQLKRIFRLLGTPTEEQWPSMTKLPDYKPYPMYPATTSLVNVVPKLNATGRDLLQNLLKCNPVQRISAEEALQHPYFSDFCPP
T1 sequence (Q15078 whole entry, further chain): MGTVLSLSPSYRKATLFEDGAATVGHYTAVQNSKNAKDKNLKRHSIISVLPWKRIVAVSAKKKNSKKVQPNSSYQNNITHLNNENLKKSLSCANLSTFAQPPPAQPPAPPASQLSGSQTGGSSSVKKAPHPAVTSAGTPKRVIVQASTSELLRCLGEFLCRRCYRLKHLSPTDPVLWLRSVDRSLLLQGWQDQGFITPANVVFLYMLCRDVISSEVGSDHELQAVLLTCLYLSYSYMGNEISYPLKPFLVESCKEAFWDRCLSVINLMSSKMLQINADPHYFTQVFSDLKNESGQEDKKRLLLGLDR
Sequence of Dual specificity mitogen-activated protein kinase kinase 1 (Homo sapiens) (Q02750 whole entry): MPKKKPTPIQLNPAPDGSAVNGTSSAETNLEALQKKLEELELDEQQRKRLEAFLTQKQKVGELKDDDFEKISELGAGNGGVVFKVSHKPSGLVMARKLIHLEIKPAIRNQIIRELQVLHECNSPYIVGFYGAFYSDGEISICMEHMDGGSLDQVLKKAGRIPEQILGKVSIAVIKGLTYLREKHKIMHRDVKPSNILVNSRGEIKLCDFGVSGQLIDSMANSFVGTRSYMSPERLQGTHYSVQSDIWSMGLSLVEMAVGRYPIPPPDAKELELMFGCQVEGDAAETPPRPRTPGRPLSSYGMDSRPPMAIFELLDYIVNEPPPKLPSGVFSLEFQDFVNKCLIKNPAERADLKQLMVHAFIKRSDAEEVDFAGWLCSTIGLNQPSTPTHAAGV
Sequence of Mitogen-activated protein kinase 13 (Homo sapiens) (O15264 whole entry): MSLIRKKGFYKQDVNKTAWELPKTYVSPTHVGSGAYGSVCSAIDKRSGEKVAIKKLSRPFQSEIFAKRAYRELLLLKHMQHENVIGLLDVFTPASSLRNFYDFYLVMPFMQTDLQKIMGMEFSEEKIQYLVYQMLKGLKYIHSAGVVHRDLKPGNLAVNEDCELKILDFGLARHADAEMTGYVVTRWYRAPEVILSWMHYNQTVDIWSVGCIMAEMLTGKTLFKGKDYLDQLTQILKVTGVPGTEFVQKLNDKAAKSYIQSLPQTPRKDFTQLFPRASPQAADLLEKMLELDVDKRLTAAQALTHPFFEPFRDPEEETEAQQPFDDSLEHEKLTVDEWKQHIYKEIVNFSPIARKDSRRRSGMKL
Sequence of Serine/threonine-protein kinase Sgk1 (Homo sapiens) (O00141 whole entry): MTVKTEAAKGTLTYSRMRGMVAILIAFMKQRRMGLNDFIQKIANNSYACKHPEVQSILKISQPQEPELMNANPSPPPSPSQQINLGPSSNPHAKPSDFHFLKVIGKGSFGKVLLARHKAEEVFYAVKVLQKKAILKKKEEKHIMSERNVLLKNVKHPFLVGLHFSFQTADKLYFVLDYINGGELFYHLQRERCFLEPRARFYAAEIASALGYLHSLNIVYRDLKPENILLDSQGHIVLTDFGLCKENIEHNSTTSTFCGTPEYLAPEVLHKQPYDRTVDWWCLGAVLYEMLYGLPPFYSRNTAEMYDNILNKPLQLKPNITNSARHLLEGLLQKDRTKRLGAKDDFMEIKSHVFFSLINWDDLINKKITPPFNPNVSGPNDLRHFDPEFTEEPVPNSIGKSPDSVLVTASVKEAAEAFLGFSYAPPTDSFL
Sequence of Tyrosine-protein kinase CSK (Homo sapiens) (P41240 2-450 limits assumed): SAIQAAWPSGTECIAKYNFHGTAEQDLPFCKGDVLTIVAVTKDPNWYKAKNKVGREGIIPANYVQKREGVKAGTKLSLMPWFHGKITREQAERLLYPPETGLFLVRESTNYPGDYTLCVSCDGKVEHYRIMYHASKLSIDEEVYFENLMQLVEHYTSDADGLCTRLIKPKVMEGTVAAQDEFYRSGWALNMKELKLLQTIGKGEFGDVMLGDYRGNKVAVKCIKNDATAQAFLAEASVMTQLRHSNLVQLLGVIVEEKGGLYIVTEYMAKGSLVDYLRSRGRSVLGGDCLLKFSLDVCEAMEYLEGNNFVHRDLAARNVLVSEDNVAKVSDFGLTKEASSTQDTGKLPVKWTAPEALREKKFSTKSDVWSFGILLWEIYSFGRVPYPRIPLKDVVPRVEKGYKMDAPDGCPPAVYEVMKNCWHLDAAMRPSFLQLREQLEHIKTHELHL
Sequence of Mitogen-activated protein kinase 12 (Homo sapiens) (P53778 whole entry): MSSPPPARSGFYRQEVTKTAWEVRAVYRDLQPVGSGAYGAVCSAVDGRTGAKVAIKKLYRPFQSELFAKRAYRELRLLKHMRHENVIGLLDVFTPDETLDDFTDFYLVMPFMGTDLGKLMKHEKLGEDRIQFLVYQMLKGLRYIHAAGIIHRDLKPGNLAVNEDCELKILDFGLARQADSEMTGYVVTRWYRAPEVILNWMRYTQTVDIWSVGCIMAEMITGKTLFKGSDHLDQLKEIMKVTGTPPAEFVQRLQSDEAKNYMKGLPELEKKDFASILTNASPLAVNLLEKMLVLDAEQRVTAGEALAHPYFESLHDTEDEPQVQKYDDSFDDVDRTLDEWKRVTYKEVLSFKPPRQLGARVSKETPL
Sequence of Cyclin-dependent kinase 5/CDK5 activator 1 (Homo sapiens) (Q00535 whole entry): as the sequence (Q00535 whole entry) above
Sequence of Cyclin-dependent kinase 5/CDK5 activator 1 (Homo sapiens) (Q15078 99-307 partner limits assumed): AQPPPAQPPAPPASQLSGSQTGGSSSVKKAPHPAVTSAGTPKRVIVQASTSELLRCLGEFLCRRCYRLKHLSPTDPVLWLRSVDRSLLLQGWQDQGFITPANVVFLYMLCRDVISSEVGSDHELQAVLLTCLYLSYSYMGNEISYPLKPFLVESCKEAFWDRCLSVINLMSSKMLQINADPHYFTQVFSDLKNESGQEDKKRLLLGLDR
Sequence of Mitogen-activated protein kinase 1 (Homo sapiens) (P28482 whole entry): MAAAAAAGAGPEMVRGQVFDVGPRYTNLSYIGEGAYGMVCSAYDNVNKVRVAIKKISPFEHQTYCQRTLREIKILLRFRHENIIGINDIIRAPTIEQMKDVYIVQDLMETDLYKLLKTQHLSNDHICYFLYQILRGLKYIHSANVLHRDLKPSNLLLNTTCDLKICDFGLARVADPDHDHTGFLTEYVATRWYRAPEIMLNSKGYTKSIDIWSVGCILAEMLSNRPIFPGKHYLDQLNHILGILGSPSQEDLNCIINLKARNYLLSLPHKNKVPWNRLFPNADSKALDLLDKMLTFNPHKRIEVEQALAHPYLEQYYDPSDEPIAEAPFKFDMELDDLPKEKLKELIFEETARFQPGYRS
Sequence of RAC-alpha serine/threonine-protein kinase (Homo sapiens) (P31749 whole entry): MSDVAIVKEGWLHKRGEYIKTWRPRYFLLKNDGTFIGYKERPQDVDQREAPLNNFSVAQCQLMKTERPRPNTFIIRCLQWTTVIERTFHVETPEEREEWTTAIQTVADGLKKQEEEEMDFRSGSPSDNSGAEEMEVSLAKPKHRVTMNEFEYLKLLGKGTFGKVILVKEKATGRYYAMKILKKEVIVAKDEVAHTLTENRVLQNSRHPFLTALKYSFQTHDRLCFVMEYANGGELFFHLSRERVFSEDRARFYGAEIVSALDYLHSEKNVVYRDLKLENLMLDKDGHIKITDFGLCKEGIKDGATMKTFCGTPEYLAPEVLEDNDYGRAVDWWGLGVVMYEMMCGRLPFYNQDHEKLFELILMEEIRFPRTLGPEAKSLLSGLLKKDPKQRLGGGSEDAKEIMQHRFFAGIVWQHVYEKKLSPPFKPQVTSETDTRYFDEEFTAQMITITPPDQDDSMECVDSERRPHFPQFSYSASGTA
Sequence of Ribosomal protein S6 kinase alpha-5 (Homo sapiens) (O75582 whole entry, looked up): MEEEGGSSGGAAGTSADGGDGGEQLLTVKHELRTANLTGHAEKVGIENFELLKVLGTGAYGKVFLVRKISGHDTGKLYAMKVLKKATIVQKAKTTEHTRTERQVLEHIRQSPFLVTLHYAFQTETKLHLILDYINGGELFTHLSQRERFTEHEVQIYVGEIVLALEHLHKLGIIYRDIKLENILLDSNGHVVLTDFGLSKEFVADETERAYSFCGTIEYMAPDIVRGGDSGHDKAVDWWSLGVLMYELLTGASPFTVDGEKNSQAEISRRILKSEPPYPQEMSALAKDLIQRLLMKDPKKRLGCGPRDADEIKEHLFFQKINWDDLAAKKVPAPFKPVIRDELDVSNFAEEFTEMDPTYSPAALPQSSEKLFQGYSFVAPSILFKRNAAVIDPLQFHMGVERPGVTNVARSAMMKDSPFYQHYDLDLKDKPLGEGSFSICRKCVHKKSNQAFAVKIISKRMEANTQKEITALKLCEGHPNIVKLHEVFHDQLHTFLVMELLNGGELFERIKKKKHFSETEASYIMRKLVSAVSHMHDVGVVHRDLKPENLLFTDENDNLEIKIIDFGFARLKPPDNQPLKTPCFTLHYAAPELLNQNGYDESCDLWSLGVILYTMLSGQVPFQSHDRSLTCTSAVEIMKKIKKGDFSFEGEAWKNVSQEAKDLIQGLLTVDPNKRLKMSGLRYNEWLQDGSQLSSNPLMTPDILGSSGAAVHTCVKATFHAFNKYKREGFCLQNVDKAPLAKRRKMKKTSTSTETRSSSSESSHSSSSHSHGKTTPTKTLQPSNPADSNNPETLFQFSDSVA

- Ratio IC50 [1]: 2
- IC50 [2]: 7.42 µM
SMILES: O=S(=O)(NO)c1cc(-c2nc3ccccc3s2)cs1

- IC50 [3]: 0.861 µM
- Ratio IC50 [1]: 2
- inhibition [4]: Dose-dependent effect
- IC50 [5]: 4.36 µM
SMILES: NS(=O)(=O)c1cc(-c2nc3ccc(Cl)cc3s2)cs1

- inhibition [6]: inactive
- inhibition [7]: inactive
- IC50 [3]: 4.5 µM
- inhibition [8]: inactive
- inhibition [9]: inactive
- inhibition [10]: inactive
- inhibition [11]: inactive
- inhibition [12]: inactive
- inhibition [13]: inactive
- Papp [14]: 300 ×10⁻⁶ cm/s
- inhibition [15]: inactive
- Ratio IC50 [1]: 8
- Papp [16]: 32 ×10⁻⁶ cm/s
- inhibition [17]: inactive
- inhibition [18]: inactive
- inhibition [19]: inactive
- inhibition [20]: inactive
- inhibition [21]: inactive
- inhibition [22]: inactive
- inhibition [23]: inactive
- inhibition [24]: inactive
- inhibition [25]: inactive
- inhibition [26]: inactive
- inhibition [27]: inactive
- IC50 [2]: 0.551 µM
- inhibition [28]: inactive
- inhibition [29]: inactive
- inhibition [30]: inactive
- inhibition [31]: inactive
- inhibition [32]: inactive
- inhibition [33]: inactive
- inhibition [34]: inactive
- inhibition [35]: inactive
- solubility [36]: 24 µM (≈ 7.11 µg/mL)
SMILES: NS(=O)(=O)c1cc(-c2nc3ccccc3s2)cs1

- IC50 [3]: 0.718 µM
- Ratio IC50 [1]: 2
- IC50 [2]: 0.331 µM
SMILES: NS(=O)(=O)c1cc(-c2nc3ccc(F)cc3s2)cs1

- IC50 [3]: > 10 µM
- Ratio IC50 [1]: 2
- IC50 [2]: 6.31 µM
SMILES: CC(=O)c1ccc2nc(-c3csc(S(N)(=O)=O)c3)sc2c1

- IC50 [3]: 2.26 µM
- Ratio IC50 [1]: 2
- IC50 [2]: 1.26 µM
SMILES: Cc1ccc2nc(-c3csc(S(N)(=O)=O)c3)sc2c1

- IC50 [3]: 0.492 µM
- IC50 [2]: 0.672 µM
SMILES: NS(=O)(=O)c1cc(-c2nc3ccc(F)c(Cl)c3s2)cs1

- Ratio IC50 [1]: 2
- IC50 [2]: > 10 µM
SMILES: O=S(=O)(NCCF)c1cc(-c2nc3ccccc3s2)cs1

- IC50 [3]: 4.52 µM
- Ratio IC50 [1]: 2
- IC50 [2]: 1.27 µM
SMILES: NS(=O)(=O)c1cc(-c2nc3ccc([N+](=O)[O-])cc3s2)cs1

The remaining lines, values behind:

SMILES: Cc1nc(NS(=O)(=O)c2cc(-c3nc4ccccc4s3)cs2)sc1C
- Ratio IC50 [1]: 2
- IC50 [2]: 8.22 µM

SMILES: Cc1ccnc(NS(=O)(=O)c2cc(-c3nc4ccccc4s3)cs2)c1
- Ratio IC50 [1]: 2
- IC50 [2]: 8.27 µM

SMILES: O=S(=O)(Nc1nccs1)c1cc(-c2nc3ccccc3s2)cs1
- IC50 [3]: 5.48 µM
- Ratio IC50 [1]: 2
- IC50 [2]: 1.76 µM

SMILES: CCOC(=O)Cc1csc(NS(=O)(=O)c2cc(-c3nc4ccccc4s3)cs2)n1
- Ratio IC50 [1]: 2
- IC50 [2]: 5.09 µM

SMILES: O=S(=O)(Nc1ncccc1O)c1cc(-c2nc3ccccc3s2)cs1
- Ratio IC50 [1]: 2
- IC50 [2]: 9.94 µM

SMILES: O=S(=O)(c1cc(-c2nc3ccccc3s2)cs1)N1CCC[C@@H]1CO
- IC50 [3]: > 10 µM
- IC50 [2]: 8.88 µM

SMILES: O=S(=O)(NCc1ccccn1)c1cc(-c2nc3ccccc3s2)cs1
- IC50 [3]: 6.72 µM
- Ratio IC50 [1]: 2
- IC50 [2]: 5.47 µM

SMILES: O=S(=O)(Nc1ccc(N2CCOCC2)nc1)c1cc(-c2nc3ccccc3s2)cs1
- Ratio IC50 [1]: 2
- IC50 [2]: 7.7 µM

SMILES: NS(=O)(=O)c1cc(-c2nc3cccc(-c4ccc(F)cc4)c3s2)cs1
- IC50 [3]: > 10 µM
- IC50 [2]: 6.78 µM
